Experimental data as given in ChEMBL document CHEMBL1153511, “Synthesis and biological evaluation of sphingosine kinase substrates as sphingosine-1-phosphate receptor prodrugs” (2009).
Calls of active or inactive are those of the source. No cut-off for these calls is given here.

Columns and labels:
[1] = target: Sphingosine 1-phosphate receptor 1 (Homo sapiens) (UniProt P21453); assay: Ratio of agonistic EC50 for S1P to compound for human S1P1 receptor by [35S]GTPgammaS binding assay; format: functional
In short: (§1)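 The chemically phosphorylated compounds were tested as agonists at each individual S1P receptor. Agonist-stimulated binding of GTP[γ-35S] to membranes was measured. EC50 and Emax were normalized to those of S1P run in the same assay.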

[2] = target: Sphingosine 1-phosphate receptor 1 (Homo sapiens) (UniProt P21453); assay: Ratio of agonistic Emax for S1P to compound for human S1P1 receptor by [35S]GTPgammaS binding assay; format: functional; in short: as §1
[3] = target: Sphingosine 1-phosphate receptor 2 (Homo sapiens) (UniProt O95136); assay: Ratio of agonistic EC50 for S1P to compound for human S1P2 receptor by [35S]GTPgammaS binding assay; format: functional; in short: as §1
[4] = target: Sphingosine 1-phosphate receptor 2 (Homo sapiens) (UniProt O95136); assay: Ratio of agonistic Emax for S1P to compound for human S1P2 receptor by [35S]GTPgammaS binding assay; format: functional; in short: as §1
[5] = target: Sphingosine 1-phosphate receptor 3 (Homo sapiens) (UniProt Q99500); assay: Ratio of agonistic EC50 for S1P to compound for human S1P3 receptor by [35S]GTPgammaS binding assay; format: functional; in short: as §1
[6] = target: Sphingosine 1-phosphate receptor 3 (Homo sapiens) (UniProt Q99500); assay: Ratio of agonistic Emax for S1P to compound for human S1P3 receptor by [35S]GTPgammaS binding assay; format: functional; in short: as §1
[7] = target: T1, Sphingosine 1-phosphate receptor 4 (Homo sapiens) (UniProt O95977); assay: Ratio of agonistic EC50 for S1P to compound for human S1P4 receptor by [35S]GTPgammaS binding assay; format: functional; in short: as §1
T1 sequence (whole entry): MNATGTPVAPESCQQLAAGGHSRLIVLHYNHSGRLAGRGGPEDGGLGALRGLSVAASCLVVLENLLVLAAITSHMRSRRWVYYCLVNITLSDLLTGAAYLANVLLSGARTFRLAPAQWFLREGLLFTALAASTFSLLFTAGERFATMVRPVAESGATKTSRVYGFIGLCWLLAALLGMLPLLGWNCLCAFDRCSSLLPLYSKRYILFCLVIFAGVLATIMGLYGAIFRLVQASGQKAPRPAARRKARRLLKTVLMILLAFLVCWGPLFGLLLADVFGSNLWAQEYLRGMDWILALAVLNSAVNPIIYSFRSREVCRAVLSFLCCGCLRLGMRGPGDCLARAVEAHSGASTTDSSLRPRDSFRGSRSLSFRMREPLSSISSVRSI

[8] = target: T1, Sphingosine 1-phosphate receptor 4 (Homo sapiens); assay: Ratio of agonistic Emax for S1P to compound for human S1P4 receptor by [35S]GTPgammaS binding assay; format: functional; in short: as §1
[9] = target: Sphingosine 1-phosphate receptor 5 (Homo sapiens) (UniProt Q9H228); assay: Ratio of agonistic EC50 for S1P to compound for human S1P5 receptor by [35S]GTPgammaS binding assay; format: functional; in short: as §1
[10] = target: Sphingosine 1-phosphate receptor 5 (Homo sapiens) (UniProt Q9H228); assay: Ratio of agonistic Emax for S1P to compound for human S1P5 receptor by [35S]GTPgammaS binding assay; format: functional; in short: as §1
[11] = target: Sphingosine kinase 1 (Homo sapiens) (UniProt Q9NYA1); assay: Activity at human SPHK1 at 100 uM
Mus musculus = assay: Induction of S1P1-mediated lymphopenia in mouse assessed as lymphocyte depletion at 10 mg/kg, ip after 20 hrs; format: functional; settings: route intraperitoneal
In short: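 Mice received a single ip injection. Lymphocyte depletion from peripheral blood was assessed 20 h after dosing.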

[12] = target: T2, Sphingosine kinase 2 (Homo sapiens) (UniProt Q9NRA0); assay: Activity at human SPHK2 at 15 uM
T2 sequence (whole entry): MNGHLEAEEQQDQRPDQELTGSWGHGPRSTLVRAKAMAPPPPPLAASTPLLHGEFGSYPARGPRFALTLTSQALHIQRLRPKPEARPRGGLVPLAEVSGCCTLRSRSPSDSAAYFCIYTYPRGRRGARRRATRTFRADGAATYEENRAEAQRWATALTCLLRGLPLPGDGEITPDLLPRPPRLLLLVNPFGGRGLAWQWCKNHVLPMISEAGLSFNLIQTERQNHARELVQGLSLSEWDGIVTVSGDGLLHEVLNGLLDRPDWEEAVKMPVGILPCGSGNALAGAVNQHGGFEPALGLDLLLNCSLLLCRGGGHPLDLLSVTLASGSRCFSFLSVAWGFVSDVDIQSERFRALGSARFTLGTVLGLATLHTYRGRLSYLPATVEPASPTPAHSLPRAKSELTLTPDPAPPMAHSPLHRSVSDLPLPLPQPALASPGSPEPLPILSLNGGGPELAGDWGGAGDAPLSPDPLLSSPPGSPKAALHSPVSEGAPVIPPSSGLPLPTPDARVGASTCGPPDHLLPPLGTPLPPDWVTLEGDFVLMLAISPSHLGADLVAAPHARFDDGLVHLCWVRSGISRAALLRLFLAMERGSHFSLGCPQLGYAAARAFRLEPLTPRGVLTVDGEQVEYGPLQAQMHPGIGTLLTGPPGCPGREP

[13] = target: T2, Sphingosine kinase 2 (Homo sapiens); assay: Activity at human SPHK2 at 100 uM

Chain of Sphingosine 1-phosphate receptor 3 (Homo sapiens) (Q99500 whole entry): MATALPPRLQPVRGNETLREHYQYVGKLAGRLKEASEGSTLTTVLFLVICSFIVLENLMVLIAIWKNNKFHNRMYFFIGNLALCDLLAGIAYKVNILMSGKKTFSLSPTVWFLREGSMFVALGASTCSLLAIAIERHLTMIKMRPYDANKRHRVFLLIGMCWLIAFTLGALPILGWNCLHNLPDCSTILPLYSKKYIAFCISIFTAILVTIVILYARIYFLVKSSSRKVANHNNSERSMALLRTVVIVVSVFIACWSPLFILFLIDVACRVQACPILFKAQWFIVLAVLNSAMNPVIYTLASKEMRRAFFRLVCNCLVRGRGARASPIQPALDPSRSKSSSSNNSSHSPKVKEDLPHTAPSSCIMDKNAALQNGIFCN
Chain of Sphingosine 1-phosphate receptor 5 (Homo sapiens) (Q9H228 whole entry): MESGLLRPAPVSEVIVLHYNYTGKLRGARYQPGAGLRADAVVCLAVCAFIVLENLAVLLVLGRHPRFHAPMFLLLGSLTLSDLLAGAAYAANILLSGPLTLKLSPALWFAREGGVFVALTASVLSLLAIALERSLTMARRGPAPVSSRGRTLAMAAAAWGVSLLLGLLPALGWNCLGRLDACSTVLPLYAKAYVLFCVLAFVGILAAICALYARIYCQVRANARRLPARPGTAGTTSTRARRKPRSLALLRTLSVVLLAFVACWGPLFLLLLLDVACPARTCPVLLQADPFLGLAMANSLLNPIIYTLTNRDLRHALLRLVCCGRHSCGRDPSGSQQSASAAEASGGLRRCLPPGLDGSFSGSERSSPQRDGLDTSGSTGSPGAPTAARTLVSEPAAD
Chain of Sphingosine 1-phosphate receptor 1 (Homo sapiens) (P21453 whole entry): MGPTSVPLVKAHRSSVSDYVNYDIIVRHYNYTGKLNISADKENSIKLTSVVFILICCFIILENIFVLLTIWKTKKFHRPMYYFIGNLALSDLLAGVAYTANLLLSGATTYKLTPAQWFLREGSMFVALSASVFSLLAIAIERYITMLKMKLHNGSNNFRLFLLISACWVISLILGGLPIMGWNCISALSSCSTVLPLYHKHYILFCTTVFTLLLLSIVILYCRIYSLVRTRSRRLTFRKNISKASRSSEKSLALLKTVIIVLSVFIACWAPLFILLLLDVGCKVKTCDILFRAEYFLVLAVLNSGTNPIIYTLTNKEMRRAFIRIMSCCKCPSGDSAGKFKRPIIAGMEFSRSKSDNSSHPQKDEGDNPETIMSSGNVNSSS
Chain of Sphingosine 1-phosphate receptor 2 (Homo sapiens) (O95136 whole entry): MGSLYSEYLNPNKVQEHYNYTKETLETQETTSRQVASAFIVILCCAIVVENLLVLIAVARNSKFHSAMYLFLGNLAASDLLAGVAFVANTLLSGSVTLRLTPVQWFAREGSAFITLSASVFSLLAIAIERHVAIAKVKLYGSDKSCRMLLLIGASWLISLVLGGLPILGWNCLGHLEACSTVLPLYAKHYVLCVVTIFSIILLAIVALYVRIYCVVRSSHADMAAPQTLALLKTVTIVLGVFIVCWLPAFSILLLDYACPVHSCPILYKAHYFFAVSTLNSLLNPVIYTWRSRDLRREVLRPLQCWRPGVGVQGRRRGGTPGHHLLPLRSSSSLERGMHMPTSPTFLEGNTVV
Chain of Sphingosine kinase 1 (Homo sapiens) (Q9NYA1 whole entry): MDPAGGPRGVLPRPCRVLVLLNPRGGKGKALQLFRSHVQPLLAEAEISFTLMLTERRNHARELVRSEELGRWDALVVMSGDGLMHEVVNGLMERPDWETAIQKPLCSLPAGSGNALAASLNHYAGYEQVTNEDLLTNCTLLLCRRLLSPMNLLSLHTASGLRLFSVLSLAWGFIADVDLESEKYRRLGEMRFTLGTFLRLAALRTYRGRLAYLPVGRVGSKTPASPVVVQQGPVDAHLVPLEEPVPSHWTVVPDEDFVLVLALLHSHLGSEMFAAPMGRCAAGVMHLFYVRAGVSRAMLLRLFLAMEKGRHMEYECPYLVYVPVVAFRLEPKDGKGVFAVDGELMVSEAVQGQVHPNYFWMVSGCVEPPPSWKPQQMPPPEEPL

`CCCCCCCCc1ccc(-c2noc(C(C)(N)COP(=O)(O)O)n2)cc1` (racemic) was tested, and the Ratio EC50 [1] was 24.4, the Ratio [2] was 0.89 and the “Ratio EC50” value [3] was “inactive”. The Ratio [4] was 0, the Ratio EC50 [5] was 23 and the Ratio [6] was 0.51. The Ratio EC50 [7] was 0.52, the Ratio [8] was 0.81 and the Ratio EC50 [9] was 4.35. It also gave a Ratio [10] of 0.73.

`CCCCCCCCc1ccc(-c2nc(C(C)(N)CO)no2)cc1` (centres undefined) was tested, and the Activity [11] was “Active”.

`CCCCCCCCc1ccc(-c2cnc([C@](C)(N)COP(=O)(O)O)[nH]2)cc1.O=C(O)C(F)(F)F.O=C(O)C(F)(F)F` was tested, and the Activity (Mus musculus) was 75%, the Ratio EC50 [1] was 8.09 and the Ratio [2] was 0.92. For the same compound, the “Ratio EC50” value [3] was “inactive”, the Ratio [4] was 0 and the Ratio EC50 [5] was 1000. The Ratio [6] was 0.61, the Ratio EC50 [7] was 4.13 and the Ratio [8] was 1.19. It also gave a Ratio EC50 [9] of 16.1 and a Ratio [10] of 0.83.

With `CCCCCCCCc1ccc(-c2cnc([C@@](C)(N)COP(=O)(O)O)[nH]2)cc1.O=C(O)C(F)(F)F.O=C(O)C(F)(F)F` the Activity (Mus musculus) was 75%, the Ratio EC50 [1] was 1.09 and the Ratio [2] was 0.87. For the same compound, the “Ratio EC50” value [3] was “inactive”, the Ratio [4] was 0 and the Ratio EC50 [5] was 50.8. It also gave a Ratio [6] of 0.65, a Ratio EC50 [7] of 0.59 and a Ratio [8] of 0.93. For the same compound, the Ratio EC50 [9] was 3.62 and the Ratio [10] was 0.83.

Work on `CCCCCCCCc1ccc(-c2cnc([C@@](C)(N)CO)[nH]2)cc1` yielded an Activity [12] of 20% and an Activity (Mus musculus) of 75%.

In the case of `CCCCCCCCc1ccc(-c2coc(C(C)(N)COP(=O)(O)O)n2)cc1` (centres undefined), the Ratio EC50 [1] was 4.28, the Ratio [2] was 0.8 and the Ratio [4] was 0. It also gave a Ratio EC50 [5] of 52.5, a Ratio [6] of 1 and a Ratio EC50 [9] of 24.1. It also gave a Ratio [10] of 0.6.

In the case of `CCCCCCCCc1ccc(-c2nc(C(C)(N)COP(=O)(O)O)no2)cc1` (centres undefined), the Ratio EC50 [1] was 2.5, the Ratio [2] was 1 and the Ratio [4] was 0. It also gave a Ratio EC50 [9] of 21.6 and a Ratio [10] of 1.

`CCCCCCCCc1ccc(-c2cnc([C@](C)(N)CO)[nH]2)cc1` was tested, and the Activity [13] was “inactive” and the Activity (Mus musculus) was 75%.
